Holding throughout (format): cell-based
Data set [1] deals with HepG2. Nature of the data set: Cytotoxicity against human HepG2 cells assessed as increase in extracellular lactate secretion at 50 uM after 15 days relative to control. The note with it: hepg2, 360 h. Summed up: (§1)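 Extracellular lactate in HepG2 culture medium measured with a lactic acid kit after 15 days of exposure. Medium and drug renewed every 3 days. Expressed as mg lactic acid per 10⁶ cells, then as percent of 0.1% DMSO vehicle control. n = 3.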

Data set [2] concerns HepG2. Briefly: Cytotoxicity against human HepG2 cells assessed as inhibition of mitochondrial respiratory chain complex III activity at 50 uM after 15 days relative to control. The note with it: hepg2, 360 h.
For data set [3], the system named is HepG2. Briefly: Cytotoxicity against human HepG2 cells assessed as reduction in mitochondrial DNA content at 50 uM after 15 days by RT-PCR method relative to control. Also on record: scale not given: the % may be the effect or the level left. The note with it: hepg2, 360 h. The gist of the method: (§2)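 Total DNA extracted from HepG2 cells after 15-day exposure. Cells reseeded every 5 days; compounds added from 1,000× DMSO stocks, final DMSO 0.1%. Cytochrome b and actin copies measured by TaqMan real-time PCR against plasmid standard curves, 45 cycles. mtDNA/nDNA ratio expressed as percent of DMSO control; three independent experiments.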

Data set [4] relates to HepG2. Nature of the data set: Cytotoxicity against human HepG2 cells assessed as reduction in viable cells at 50 uM after 6 days by trypan blue dye exclusion assay relative to control. The note with it: hepg2, 144 h. Summed up:
(§3)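 HepG2 cells seeded at 5 × 10⁵/ml in MEM with 10% FBS and 1 mM pyruvate. Exposed for 6, 9 and 15 days, with medium and drug renewed every 3 days. Viable cells counted by trypan blue exclusion on a hemocytometer and expressed as percent of 0.1% DMSO control; three independent experiments.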

Data set [5] has as its system HepG2. Nature of the data set: Cytotoxicity against human HepG2 cells assessed as inhibition of mitochondrial respiratory chain complex I activity at 50 uM after 15 days relative to control. The note with it: hepg2, 360 h.
Data set [6] relates to HepG2. Briefly: Cytotoxicity against human HepG2 cells assessed as inhibition of mitochondrial respiratory chain complex IV activity at 50 uM after 15 days relative to control. The conditions noted are these: hepg2, 360 h.
Data set [7] relates to HepG2. Nature of the data set: Cytotoxicity against human HepG2 cells assessed as slight increase in mitochondrial size at 50 uM after 15 days by electron microscopy relative to control. The note with it: hepg2, 360 h. Summed up:
(§4)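 HepG2 cells exposed 15 days, then fixed in 2.5% glutaraldehyde 1 h, postfixed in 1% osmium tetroxide 1 h, dehydrated through graded ethanol and propylene oxide, Epon-embedded, sectioned, and stained with uranyl acetate and lead citrate. Examined by transmission EM; >10 fields per treatment at low or high magnification; three independent experiments. DMSO 0.1% vehicle control.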

For data set [8], the system named is HepG2. Nature of the data set: Cytotoxicity against human HepG2 cells assessed as reduction in viable cells at 50 uM after 15 days by trypan blue dye exclusion assay relative to control. The note with it: hepg2, 360 h. Summed up: as §3
Data set [9] relates to HepG2. Briefly: Cytotoxicity against human HepG2 cells assessed as inhibition of mitochondrial respiratory chain complex II activity at 50 uM after 15 days relative to control. The conditions noted are these: hepg2, 360 h.
Data set [10] has as its system HepG2. Briefly: Cytotoxicity against human HepG2 cells assessed as reduction in viable cells at 10 uM after 15 days by trypan blue dye exclusion assay relative to control. The note with it: hepg2, 360 h. The gist of the method: as §3
The subject of data set [11] is HepG2. Briefly: Cytotoxicity against human HepG2 cells assessed as inhibition of mitochondrial respiratory chain complex III activity at 10 uM after 15 days relative to control. The conditions noted are these: hepg2, 360 h.
The subject of data set [12] is HepG2. Nature of the data set: Cytotoxicity against human HepG2 cells assessed as inhibition of mitochondrial respiratory chain complex IV activity at 10 uM after 15 days relative to control. The conditions noted are these: hepg2, 360 h.
Data set [13] relates to HepG2. Nature of the data set: Cytotoxicity against human HepG2 cells assessed as inhibition of mitochondrial respiratory chain complex II activity at 10 uM after 15 days relative to control. The conditions noted are these: hepg2, 360 h.
Data set [14] relates to HepG2. Nature of the data set: Cytotoxicity against human HepG2 cells assessed as mitochondrial swelling at 10 uM after 15 days by electron microscopy relative to control. The conditions noted are these: hepg2, 360 h. Summed up:
as §4

Data set [15] deals with HepG2. Briefly: Cytotoxicity against human HepG2 cells assessed as disrupted mitochondrial cristae at 10 uM after 15 days by electron microscopy relative to control. The conditions noted are these: hepg2, 360 h. The gist of the method: as §4
The test system of data set [16] is HepG2. Briefly: Cytotoxicity against human HepG2 cells assessed as inhibition of mitochondrial respiratory chain complex I activity at 10 uM after 15 days relative to control. The conditions noted are these: hepg2, 360 h.
Data set [17] relates to HepG2. Nature of the data set: Cytotoxicity against human HepG2 cells assessed as reduction in mitochondrial DNA content at 10 uM after 15 days by RT-PCR method relative to control. On the set-up: scale not given: the % may be the effect or the level left. The note with it: hepg2, 360 h. The gist of the method: as §2
Data set [18] deals with HepG2. Briefly: Cytotoxicity against human HepG2 cells assessed as increase in extracellular lactate secretion at 10 uM after 15 days relative to control. The conditions noted are these: hepg2, 360 h. The gist of the method:
as §1

Data set [19] deals with HepG2. Briefly: Cytotoxicity against human HepG2 cells assessed as reduction in viable cells upto 250 uM after 15 days by trypan blue dye exclusion assay relative to control. The conditions noted are these: hepg2, 360 h. The gist of the method: as §3
For data set [20], the system named is HepG2. Nature of the data set: Cytotoxicity against human HepG2 cells assessed as inhibition of mitochondrial respiratory chain complex IV activity after 15 days relative to control. The note with it: hepg2, 360 h.
The test system of data set [21] is HepG2. Briefly: Cytotoxicity against human HepG2 cells assessed as increase in extracellular lactate secretion at 10 to 250 uM after 15 days relative to control. The note with it: hepg2, 360 h. Summed up: as §1
Data set [22] has as its system HepG2. Nature of the data set: Cytotoxicity against human HepG2 cells assessed as inhibition of mitochondrial respiratory chain complex II activity at 250 uM after 15 days relative to control. The note with it: hepg2, 360 h.
For data set [23], the system named is HepG2. Briefly: Cytotoxicity against human HepG2 cells assessed as inhibition of mitochondrial respiratory chain complex IV activity at 250 uM after 15 days relative to control. The conditions noted are these: hepg2, 360 h.
Data set [24] deals with HepG2. Nature of the data set: Cytotoxicity against human HepG2 cells assessed as mitochondrial swelling at 250 uM after 15 days by electron microscopy relative to control. The conditions noted are these: hepg2, 360 h. Summed up:
as §4

Data set [25] relates to HepG2. Nature of the data set: Cytotoxicity against human HepG2 cells assessed as lipid droplet formation at 250 uM after 15 days by electron microscopy relative to control. The note with it: hepg2, 360 h. Summed up:
as §4

The test system of data set [26] is HepG2. Nature of the data set: Cytotoxicity against human HepG2 cells assessed as inhibition of mitochondrial respiratory chain complex I activity at 250 uM after 15 days relative to control. The conditions noted are these: hepg2, 360 h.
Data set [27] relates to HepG2. Nature of the data set: Cytotoxicity against human HepG2 cells assessed as inhibition of mitochondrial respiratory chain complex I activity after 15 days relative to control. The note with it: hepg2, 360 h.
For data set [28], the system named is HepG2. Briefly: Cytotoxicity against human HepG2 cells assessed as inhibition of mitochondrial respiratory chain complex III activity at 250 uM after 15 days relative to control. The conditions noted are these: hepg2, 360 h.
The subject of data set [29] is HepG2. Briefly: Cytotoxicity against human HepG2 cells assessed as inhibition of mitochondrial respiratory chain complex II activity after 15 days relative to control. The note with it: hepg2, 360 h.
In data set [30] the test system is HepG2. Briefly: Cytotoxicity against human HepG2 cells assessed as reduction in mitochondrial DNA content at 250 uM after 15 days by RT-PCR method relative to control. On the set-up: scale not given: the % may be the effect or the level left. The conditions noted are these: hepg2, 360 h. Summed up: as §2
For data set [31], the system named is HepG2. Briefly: Cytotoxicity against human HepG2 cells assessed as inhibition of mitochondrial respiratory chain complex III activity after 15 days relative to control. The note with it: hepg2, 360 h.

A value given as a limit tells only on which side of the number the result lay.

In the case of `Cc1cn([C@H]2C[C@H](N=[N+]=[N-])[C@@H](CO)O2)c(=O)[nH]c1=O` [ZIDOVUDINE], the Activity with HepG2 [1] is 300%; with HepG2 [2] it was “Toxic”; with HepG2 [3] it was “Non-toxic”; in the data set with HepG2 [4] it was “Toxic”; with HepG2 [5], “Toxic”; with HepG2 [6], “Toxic”. Also, the Activity result is recorded as “Toxic” with HepG2 [7], 60% in the data set on HepG2 [8] and “Toxic” with HepG2 [9].
On to `Nc1ccn([C@H]2CC[C@@H](CO)O2)c(=O)n1` [ZALCITABINE], for which the Activity with HepG2 [10] was under 30%; with HepG2 [11], “Toxic”; with HepG2 [12], “Toxic”; with HepG2 [13], “Toxic”; with HepG2 [14], “Toxic”; in the data set on HepG2 [15], “Toxic”. Moreover, the Activity result in the data set on HepG2 [16] is “Toxic”; with HepG2 [17] it was 3%; in the data set with HepG2 [18], 170%.
Take `COc1nc(N)nc2c1ncn2[C@H]1CC[C@@H](CO)O1` [METACAVIR]: the Activity entry was “Non-toxic” with HepG2 [19]; “Non-toxic” with HepG2 [11]; “Non-toxic” in the data set on HepG2 [12]; “Dose-dependent effect” in the data set on HepG2 [20]; “Toxic” in the data set on HepG2 [2]; “Non-toxic” in the data set on HepG2 [13]. Besides, the Activity entry in the data set on HepG2 [21] is “Non-toxic”; with HepG2 [3], 80%; with HepG2 [22] it was “Toxic”; in the data set with HepG2 [5] it was “Toxic”; with HepG2 [23], “Toxic”; in the data set with HepG2 [24], “Toxic”. Moreover, the Activity entry in the data set on HepG2 [25] is reported as “Toxic”; in the data set with HepG2 [6], “Toxic”; with HepG2 [26], “Toxic”; with HepG2 [27] it was “Dose-dependent effect”; in the data set with HepG2 [28] it was “Toxic”; in the data set on HepG2 [29], “Dose-dependent effect”. Moreover, the Activity with HepG2 [30] is 60%; with HepG2 [31] it was “Dose-dependent effect”; in the data set with HepG2 [16] it was “Non-toxic”; in the data set on HepG2 [17], “Non-toxic”; in the data set on HepG2 [9], “Non-toxic”.

For the origin of these results see ChEMBL document CHEMBL1687798, “In vitro mitochondrial toxicity of metacavir, a new nucleoside reverse transcriptase inhibitor for treatment of hepatitis B virus” (Antimicrob Agents Chemother, 2010).
